Assay results reported in ChEMBL document CHEMBL4823302, “Evaluation of γ-carboline-phenothiazine conjugates as simultaneous NMDA receptor blockers and cholinesterase inhibitors” (Bioorg Med Chem, 2021).

Key:
Acetylcholinesterase [1] = target: T1, Acetylcholinesterase (Homo sapiens, UniProt P22303); experiment: Inhibition of recombinant human AChE expressed in HEK293 cells by Ellman's method; type: cell-based
Cholinesterase = Cholinesterase (Equus caballus, UniProt P81908); experiment: Inhibition of recombinant equine BChE by Ellman's method
[2] = target: T2, Glutamate NMDA receptor; GRIN1/GRIN2A (Homo sapiens, UniProt Q05586+Q12879); experiment: Inhibition of human GluN1-1a/NR2A receptor expressed in transgenic mouse fibroblast cells assessed as inhibition of L-glutamate-induced excitotoxicity by measuring LDH activity by cell based assay
In short: (§1)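 Stably transfected mouse fibroblasts expressing human GluN1-1a/2A or GluN1-1a/2B receptors; excitotoxicity induced with 10 μM L-glutamate plus 10 μM glycine and quantified as LDH activity in medium. Agonists without antagonist defined 100%; agonists plus 100 μM ketamine defined 0%. IC50 ± SD from at least three independent experiments.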

[3] = target: Glutamate NMDA receptor; GRIN1/GRIN2B (Homo sapiens, UniProt Q05586+Q13224); experiment: Inhibition of human GluN1-1a/NR2B receptor expressed in transgenic mouse fibroblast cells assessed as inhibition of L-glutamate-induced excitotoxicity by measuring LDH activity by cell based assay; in short: as §1
[4] = target: T2, Glutamate NMDA receptor; GRIN1/GRIN2A; experiment: Inhibition of human GluN1-1a/NR2A receptor expressed in transgenic mouse fibroblast cells assessed as inhibition of L-glutamate-induced excitotoxicity at 50 uM by measuring LDH activity by cell based assay
In short: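 Mouse fibroblasts stably expressing human GluN1-1a/2A or GluN1-1a/2B receptors were exposed to 10 μM L-glutamate plus glycine with test agent. Excitotoxicity was read as LDH activity in the medium. Agonists alone defined 100%; agonists plus 100 μM ketamine defined 0%. Percent inhibition at the single test concentration came from at least three independent experiments.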

[5] = system: Glutamate NMDA receptor GRIN1/GRIN2B (Homo sapiens); experiment: Inhibition of human GluN1-1a/NR2B receptor expressed in transgenic mouse fibroblast cells assessed as inhibition of L-glutamate-induced excitotoxicity at 20 uM by measuring LDH activity by cell based assay
Acetylcholinesterase [6] = target: T1, Acetylcholinesterase; experiment: Inhibition of recombinant human AChE expressed in HEK293 cells at 20 uM by Ellman's method relative to control; type: cell-based
[7] = Solubility of the compound in buffer at > 20 uM; type: physicochemical
[8] = target: Cholinesterase (Equus caballus) (UniProt P81908); experiment: Inhibition of recombinant equine BChE at 20 uM by Ellman's method relative to control
In short: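 Ellman assay with equine BChE as enzyme, compound at single concentration as listed; percent inhibition relative to control, measured in triplicate.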

[9] = Solubility of the compound at >= 50 uM; type: physicochemical
Acetylcholinesterase [10] = target: T1, Acetylcholinesterase; experiment: Inhibition of recombinant human AChE expressed in HEK293 cells at 50 uM by Ellman's method relative to control; type: cell-based
[11] = Selectivity ratio of IC50 for recombinant human AChE to IC50 for equine BuChE

Cholinesterase, sequence (P81908 whole entry): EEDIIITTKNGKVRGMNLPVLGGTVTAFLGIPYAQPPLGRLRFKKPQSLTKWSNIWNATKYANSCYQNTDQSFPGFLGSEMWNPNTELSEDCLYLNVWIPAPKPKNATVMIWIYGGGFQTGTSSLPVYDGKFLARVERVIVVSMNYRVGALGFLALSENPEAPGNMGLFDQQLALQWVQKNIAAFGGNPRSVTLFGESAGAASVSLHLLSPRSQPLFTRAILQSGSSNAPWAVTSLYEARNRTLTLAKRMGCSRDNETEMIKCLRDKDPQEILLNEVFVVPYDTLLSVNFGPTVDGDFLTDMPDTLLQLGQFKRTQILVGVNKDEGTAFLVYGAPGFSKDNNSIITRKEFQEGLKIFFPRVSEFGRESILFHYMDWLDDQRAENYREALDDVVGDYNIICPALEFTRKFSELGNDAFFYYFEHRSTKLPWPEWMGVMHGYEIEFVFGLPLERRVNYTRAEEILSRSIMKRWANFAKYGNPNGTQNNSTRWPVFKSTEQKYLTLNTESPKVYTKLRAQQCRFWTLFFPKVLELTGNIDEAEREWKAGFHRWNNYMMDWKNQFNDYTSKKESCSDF
T1 sequence (P22303 whole entry): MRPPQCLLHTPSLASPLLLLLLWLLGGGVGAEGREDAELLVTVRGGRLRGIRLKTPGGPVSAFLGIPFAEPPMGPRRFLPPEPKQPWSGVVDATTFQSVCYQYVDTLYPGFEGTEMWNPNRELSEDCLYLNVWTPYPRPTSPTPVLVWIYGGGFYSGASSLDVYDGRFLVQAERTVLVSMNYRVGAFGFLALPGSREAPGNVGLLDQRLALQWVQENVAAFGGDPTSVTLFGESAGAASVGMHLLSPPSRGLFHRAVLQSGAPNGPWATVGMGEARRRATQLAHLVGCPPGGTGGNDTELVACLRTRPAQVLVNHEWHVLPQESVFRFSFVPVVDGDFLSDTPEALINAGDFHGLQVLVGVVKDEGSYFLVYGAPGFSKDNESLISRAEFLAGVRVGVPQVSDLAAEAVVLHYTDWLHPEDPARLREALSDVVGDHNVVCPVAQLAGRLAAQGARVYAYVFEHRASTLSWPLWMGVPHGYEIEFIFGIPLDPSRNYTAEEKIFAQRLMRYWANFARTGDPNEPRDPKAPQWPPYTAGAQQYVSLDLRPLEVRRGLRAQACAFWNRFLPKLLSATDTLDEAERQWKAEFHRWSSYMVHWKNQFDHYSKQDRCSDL
Glutamate NMDA receptor; GRIN1/GRIN2B, sequence (Q13224 whole entry, looked up, other chains not shown): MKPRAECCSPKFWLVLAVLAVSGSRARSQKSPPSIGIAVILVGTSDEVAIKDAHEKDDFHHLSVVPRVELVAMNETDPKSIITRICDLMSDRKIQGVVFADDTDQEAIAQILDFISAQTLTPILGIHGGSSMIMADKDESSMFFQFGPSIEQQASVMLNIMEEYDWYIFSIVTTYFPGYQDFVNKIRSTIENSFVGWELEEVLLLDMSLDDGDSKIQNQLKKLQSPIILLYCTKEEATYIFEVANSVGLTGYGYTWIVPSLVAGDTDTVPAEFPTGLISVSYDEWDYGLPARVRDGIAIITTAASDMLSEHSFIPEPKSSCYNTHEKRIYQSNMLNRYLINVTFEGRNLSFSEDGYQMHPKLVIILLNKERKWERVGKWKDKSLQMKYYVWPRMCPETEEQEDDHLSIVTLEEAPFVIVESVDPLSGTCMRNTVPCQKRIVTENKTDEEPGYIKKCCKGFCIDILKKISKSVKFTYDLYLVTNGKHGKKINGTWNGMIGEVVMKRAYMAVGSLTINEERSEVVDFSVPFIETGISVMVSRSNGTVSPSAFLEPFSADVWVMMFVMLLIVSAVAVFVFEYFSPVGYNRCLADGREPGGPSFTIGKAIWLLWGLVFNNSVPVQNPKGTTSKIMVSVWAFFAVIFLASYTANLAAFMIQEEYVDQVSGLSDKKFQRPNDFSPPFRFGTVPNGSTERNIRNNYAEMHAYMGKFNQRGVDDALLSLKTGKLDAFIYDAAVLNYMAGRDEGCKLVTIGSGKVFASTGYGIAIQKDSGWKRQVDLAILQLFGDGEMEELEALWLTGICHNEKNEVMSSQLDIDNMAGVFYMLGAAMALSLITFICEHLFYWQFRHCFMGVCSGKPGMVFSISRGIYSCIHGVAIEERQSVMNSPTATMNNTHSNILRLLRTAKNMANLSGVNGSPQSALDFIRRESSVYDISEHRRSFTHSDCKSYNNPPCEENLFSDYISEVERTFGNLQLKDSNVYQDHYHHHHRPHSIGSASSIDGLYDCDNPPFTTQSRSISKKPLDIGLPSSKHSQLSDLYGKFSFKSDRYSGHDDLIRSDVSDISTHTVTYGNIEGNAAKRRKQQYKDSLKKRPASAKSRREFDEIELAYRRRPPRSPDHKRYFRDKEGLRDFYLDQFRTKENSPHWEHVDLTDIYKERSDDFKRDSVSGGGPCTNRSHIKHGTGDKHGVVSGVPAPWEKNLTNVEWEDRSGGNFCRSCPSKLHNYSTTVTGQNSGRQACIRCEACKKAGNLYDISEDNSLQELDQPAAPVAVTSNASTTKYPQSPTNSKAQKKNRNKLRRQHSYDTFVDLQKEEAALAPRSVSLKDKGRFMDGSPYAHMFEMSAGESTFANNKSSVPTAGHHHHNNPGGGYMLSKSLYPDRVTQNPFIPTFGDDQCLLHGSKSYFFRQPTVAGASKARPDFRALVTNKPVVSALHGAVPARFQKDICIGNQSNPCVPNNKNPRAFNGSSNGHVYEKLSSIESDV
Cholinesterase (Equus caballus), sequence (P81908 whole entry): as the sequence (P81908 whole entry) above

| Compound | IC50 (Acetylcholinesterase [1]) [µM] | IC50 (Cholinesterase) [µM] | IC50 [2] [µM] | IC50 [3] [µM] | inhibition [4] [%] | inhibition [5] [%] | inhibition (Acetylcholinesterase [6]) [%] | solubility [7] | inhibition [8] [%] | solubility [9] | inhibition (Acetylcholinesterase [10]) [%] | Ratio IC50 [11] |
| --- | --- | --- | --- | --- | --- | --- | --- | --- | --- | --- | --- | --- |
| C[n+]1ccc2c(c1)c1ccccc1n2CCC(=O)N1c2ccccc2Sc2ccccc21 | 2.2 | 0.041 | 2.4 | 1.4 | – | – | – | – | – | – | – | – |
| CN1CCc2c(c3ccccc3n2CCCCCCCCCn2c3c(c4ccccc42)CN(C)CC3)C1 | – | – | – | – | < 50 | < 50 | – | – | – | – | – | – |
| C[n+]1ccc2c(c1)c1cc(F)ccc1n2CCC(=O)N1c2ccccc2Sc2ccccc21 | 2.6 | 0.032 | 3 | 2.1 | – | – | – | – | – | – | – | – |
| c1ccc2c(c1)Nc1ccccc1S2 [PHENOTHIAZINE] | – | – | – | – | < 50 | – | < 30 | Insoluble | < 50 | – | – | – |
| c1ccc2c(c1)c1cnccc1n2CCCCCCCCCn1c2ccccc2c2cnccc21 | 0.08 | – | – | – | < 50 | < 50 | – | – | – | – | – | – |
| COc1ccc2[nH]c3ccncc3c2c1 | 49.6 | 12.6 | – | – | < 50 | < 50 | – | – | – | Insoluble | – | – |
| O=C(CCn1c2ccccc2c2c[n+](Cc3ccccc3)ccc21)N1c2ccccc2Sc2ccccc21 | 2.2 | 0.011 | 1 | 0.9 | – | – | – | – | – | – | – | – |
| Cc1ccc2[nH]c3c(c2c1)CN(Cc1ccccc1)CC3 | 35.1 | 1.4 | – | – | < 50 | < 50 | – | – | – | Insoluble | – | – |
| C[n+]1ccc2c(c1)c1ccccc1n2CCCCCCCCCn1c2ccccc2c2c[n+](C)ccc21 | 0.00033 | – | – | – | – | – | – | – | – | – | – | – |
| Cc1ccc2[nH]c3ccncc3c2c1 | 35.4 | 1.4 | – | – | < 50 | < 50 | – | – | – | Insoluble | – | – |
| COc1ccc2[nH]c3cc[n+](C)cc3c2c1.[I-] | 14.7 | 9.8 | – | – | < 50 | < 50 | – | – | – | Insoluble | – | – |
| c1ccc(CN2CCc3[nH]c4ccccc4c3C2)cc1 | 20.4 | 6.5 | – | – | < 50 | < 50 | – | – | – | Insoluble | – | – |
| CN1CCc2[nH]c3ccccc3c2C1 | – | 6.5 | – | – | < 50 | < 50 | – | – | – | Insoluble | < 50 | – |
| C[n+]1ccc2[nH]c3ccc(F)cc3c2c1.[I-] | 1.9 | 2.7 | – | – | < 50 | < 50 | – | – | – | Insoluble | – | – |
| Cn1ccc2nc3ccccc3c-2c1.I | 8.7 | 0.89 | – | – | < 50 | < 50 | – | – | – | Insoluble | – | – |
| CN1CCc2c(c3ccccc3n2CCC(=O)N2c3ccccc3Sc3ccccc32)C1 | 7.8 | 0.17 | – | – | < 50 | < 50 | – | – | – | Insoluble | – | – |
| COc1ccc2c(c1)c1cnccc1n2CCC(=O)N1c2ccccc2Sc2ccccc21 | 0.54 | 0.037 | 0.8 | 0.6 | – | – | – | – | – | – | – | – |
| COc1ccc2c(c1)c1c[n+](C)ccc1n2CCC(=O)N1c2ccccc2Sc2ccccc21 | 5.3 | 0.041 | 0.4 | 0.2 | – | – | – | – | – | – | – | – |
| O=C(CCn1c2ccccc2c2cnccc21)N1c2ccccc2Sc2ccccc21 | 2.3 | 0.008 | 4.2 | 3 | – | – | – | – | – | – | – | – |
| COc1ccc2[nH]c3c(c2c1)CN(Cc1ccccc1)CC3 | 52.7 | 6.3 | – | – | < 50 | < 50 | – | – | – | Insoluble | – | – |
| COc1cc2c(cc1OC)C(=O)C(CC1CCN(Cc3ccccc3)CC1)C2 (stereo not drawn) | – | – | – | – | < 50 | – | – | – | – | – | – | – |
| [Br-].c1ccc(C[n+]2ccc3[nH]c4ccccc4c3c2)cc1 | 8.6 | 1.9 | – | – | < 50 | < 50 | – | – | – | Insoluble | – | – |
| Fc1ccc2[nH]c3ccncc3c2c1 | 11.4 | 0.55 | – | – | < 50 | < 50 | – | – | – | Insoluble | – | – |
| Fc1ccc2[nH]c3c(c2c1)CN(Cc1ccccc1)CC3 | 17.6 | 2.1 | – | – | < 50 | < 50 | – | Insoluble | – | Insoluble | – | – |
| O=C(CCn1c2ccncc2c2cc(F)ccc21)N1c2ccccc2Sc2ccccc21 | 6.2 | 0.008 | 1.7 | 2.7 | – | – | – | – | – | – | – | 775 |
| Cc1ccc2c(c1)c1c[n+](C)ccc1n2CCC(=O)N1c2ccccc2Sc2ccccc21 | 1.1 | 0.032 | 0.9 | 0.5 | – | – | – | – | – | – | – | – |
| Cc1ccc2[nH]c3cc[n+](C)cc3c2c1.[I-] | 9.1 | 5.5 | – | – | < 50 | < 50 | – | – | – | Insoluble | – | – |
| Cc1ccc2c(c1)c1cnccc1n2CCC(=O)N1c2ccccc2Sc2ccccc21 | 0.51 | 0.016 | 1.3 | 1.5 | – | – | – | – | – | – | – | – |
| c1ccc2c(c1)[nH]c1ccncc12 | 21.4 | 1.2 | – | – | < 50 | – | – | – | – | Insoluble | – | – |
